Published values collected from several papers.
Observed: enzyme activity
CYP2C8: Cytochrome P450 2C8 (CYP2C8, Homo sapiens, UniProt P10632)
CYP2C9: Cytochrome P450 2C9 (CYP2C9, Homo sapiens, UniProt P11712)

SMILES	target	assay	system	conditions	measurement	result
Cc1cccc(F)c1N1CCC(N2Cc3cn(CC(C)(F)F)nc3N(Cc3ccccc3C(F)(F)F)C2=O)CC1	CYP2C8	inhibitor	human, liver microsomes		Ki	7 µM
Nc1nc(N)c2nc(C(=O)NCc3cccc(C(F)(F)F)c3)cnc2n1	CYP2C9	inhibitor, luciferase		10 µM	inhibition	-17.1%
O=C(Nc1c2c(cc3c1CCC3)CCC2)NS(=O)(=O)/C=C/c1nccs1	CYP2C8	inhibitor	human, liver microsomes	2 µM, pH 7.4	inhibition	59.1%
CCc1cc(/C(C)=N/OCc2ccc(C3CCCCC3)c(C(F)(F)F)c2)ccc1CN1CC(C(=O)O)C1	CYP2C8	inhibitor	human, liver microsomes	200 µM, 20 min	inhibition	17%
CON=C(N)c1ccc(-c2ccc(-c3ccc(C(N)=NOC)cc3)o2)cc1	CYP2C8	substrate			Km	2.6 µM
CCc1nc2c(C)cc(N3CCN(CC(=O)N4CC(O)C4)CC3)cn2c1N(C)c1nc(-c2ccc(F)cc2)c(C#N)s1	CYP2C8	inhibitor			kinact	0.000588 s⁻¹
Cc1nc2c([nH]1)c(=O)n(C)c(=O)n2Cc1ccco1	CYP2C9	inhibitor	human, liver microsomes	40 µM	inhibition	7%
CC1(CO)C(O[C@@H]2O[C@H](C(=O)O)[C@@H](O)[C@H](O)[C@H]2O)CC[C@@]2(C)C1CC[C@]1(C)C2CC=C2[C@H]3CC(C)(C)[C@H](O)[C@@H](O)[C@]3(CO)[C@H](O)C[C@]21C (stereo partly drawn)	CYP2C8	inhibitor, mass spectrometry	human, liver microsomes		IC50	> 90 µg/mL
CCN(Cc1cnc2nc(N)nc(N)c2n1)c1ccc(C(=O)N2CCC(C(=O)OC)CC2)cc1	CYP2C9	inhibitor, luciferase		10 µM	inhibition	-2.93%
